Compounds with a hit are over-represented: about 2.7% of the library has one in this group of screens.
PTPN22 inh 2 = blocks human PTPN22 phosphatase activity | Q9Y2R2 | recombinant LYP catalytic domain, DiFMUP fluorescence | inhibition, % at 2 µM | hit rate 0.21% among 96,000 | AID 640;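 active = inhibition at 2 µM at or above a set limit, the screen mean plus 3 SD, cut at about 24% in these data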;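 also: 0% = DMSO with enzyme and 100% = enzyme fully blocked by orthovanadate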
PLK1 inh = blocks human PLK1 kinase activity | hit rate 0.53% among 97,000 | recombinant PLK1 kinase, TR-FRET peptide phosphorylation | P53350 | inhibition, % at 10 µM | AID 619;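 active = inhibition of 50% or more in the single-concentration screen; inactive = inhibition below 50%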;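 also: 0% = DMSO max control and 100% = H-89 dihydrochloride min control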
PTPN22 act = increases human PTPN22 phosphatase activity; hit rate 0.11% among 96,000; recombinant LYP, DiFMUP fluorescence; 0 = plate median, 100 = signal doubled; Q9Y2R2; activation, % at 2 µM;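 active = activation at 2 µM above a set limit, the mean plus 5 SD, cut at about 37% in these data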
PLAP act = activates human placental alkaline phosphatase; P05187; purified PLAP enzyme, luminescent substrate read-out; stronger effect = higher value; activation fold at 20 µM; hit rate 1.2% among 96,000; AID 696; in the data active = activation fold above about 2
Target sequence (P05187 whole entry, looked up): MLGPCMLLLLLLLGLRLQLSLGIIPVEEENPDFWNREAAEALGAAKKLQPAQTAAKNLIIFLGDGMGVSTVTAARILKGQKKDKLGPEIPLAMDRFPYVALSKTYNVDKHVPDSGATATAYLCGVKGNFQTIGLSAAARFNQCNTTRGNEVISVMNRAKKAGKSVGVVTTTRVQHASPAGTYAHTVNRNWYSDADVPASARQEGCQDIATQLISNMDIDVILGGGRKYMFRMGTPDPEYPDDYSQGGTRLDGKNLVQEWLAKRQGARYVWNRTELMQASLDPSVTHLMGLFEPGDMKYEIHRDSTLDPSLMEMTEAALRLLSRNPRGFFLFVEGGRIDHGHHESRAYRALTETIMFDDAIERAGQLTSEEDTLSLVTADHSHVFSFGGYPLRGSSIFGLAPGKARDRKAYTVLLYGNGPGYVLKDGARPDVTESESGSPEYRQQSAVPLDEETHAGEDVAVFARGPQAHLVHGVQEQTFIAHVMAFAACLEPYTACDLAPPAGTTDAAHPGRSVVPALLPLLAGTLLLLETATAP
PLK1 PBD inh = inhibitors of human Plk1 polo box domain binding; hit rate 0.13% among 97,000; Plk1 PBD phosphopeptide binding, fluorescence polarization; P53350; inhibition, %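 (tested at about 20 µM)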; in the data active = inhibition above about 34%, passing the limit was not always enough
Rev-RRE block = inhibitors of HIV-1 Rev-RRE RNA interaction; P05866; Rev peptide-RRE RNA binding, FRET; inhibition, % at 8 µM; hit rate 0.79% among 97,000;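 active = inhibition above the screen-wide mean plus 3 SD, cut at about 35% in these data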;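 also: 0% = median DMSO wells and 100% = median Neomycin B control wells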
Target sequence (P05866 whole entry, looked up): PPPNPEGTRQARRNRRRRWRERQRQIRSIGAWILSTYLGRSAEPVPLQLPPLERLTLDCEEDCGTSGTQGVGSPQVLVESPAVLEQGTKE
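Test system: labelled RRE RNA duplex and labelled Rev peptide. Times: 5 min compound–RNA preincubation, then 15 min with peptide, 25 °C. Doses: single-dose 8 µM. Measured by: FRET, excitation 480 nm, emission 540 nm donor and 671 nm acceptor. Measure: % inhibition of FRET ratio versus controls.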
The depositor's hits bear a star; . = not tested or not shown; [ ] = dose if it differs, or a comment.

SMILES	PTPN22 inh 2	PLK1 inh	PTPN22 act	PLAP act	PLK1 PBD inh	Rev-RRE block
N=C1C(c2nc3ccccc3c(=O)[nH]2)=C(O)CN1c1ccccc1	-4.1	-14.1	4.7	2.2*	4.9	2.0
CCCN(c1ccc(OCC)cc1)c1ncnc2nc[nH]c12	.	.	.	2.1*	.	.
COc1cc2cc3c(N)c(C(=O)Nc4sc(C)c(C)c4C#N)sc3nc2cc1OC	-10.1	-10.5	13.4	1.1	-11.0	99.5*[fluorescence artefact?]
O=C(Nc1cccc(Cl)c1)c1cnn2cccnc12	8.7	59.5*	-9.5	0.9	17.8	4.2
CCCc1nc2ccccc2c(=O)n1/N=C/c1ccccc1O	-5.7	-12.2	5.4	1.3	22.6	9.1
Clc1ccccc1CSc1nc2ccncc2[nH]1	-6.9	-3.5	3.5	2.7*	7.6	8.1
Cn1c(N)c(C#N)c2c(c1=S)CSC(C)(C)C2	5.4	7.8	-6.0	1	16.8	40.3*
O=c1oc(/C=C/c2ccccc2)nc2sc3c(c12)CCC3	-0.5	-7.7	2.5	0.8	20.3	37.9*
CCC(=O)Nc1cccc(C(=O)/C=C/c2ccccc2)c1	13.4	9.0	-9.7	1	29.0	8.8
Cn1c(CSc2nc3ccccc3s2)nc2ccccc21	1.6	4.1	-3.7	1.2	11.3	13.3
COc1ccc(Cn2c(N)c(C#N)c3nc4ccccc4nc32)cc1	-5.8	-0.4	3.6	1.2	3.5	14.7
Cc1cc(=O)n(-c2ccc3ccccc3n2)[nH]1	0.4	6.0	3.8	2.3*	-1.7	-2.2
Cn1ccnc1C(O)c1cc(C(C)(C)C)c(O)c(C(C)(C)C)c1 (stereo not given)	3.9	6.6	-2.8	2.2*	0.8	4.3
Cc1nc(S/C(=C/c2ccc(-c3cccc(Cl)c3)o2)C(=O)O)n[nH]1	24.4*	-14.5	-20.8	1.2	7.8	28.8
COc1ccccc1S(=O)(=O)Cc1ccc(C(=O)N2CCN(c3ccccn3)CC2)o1	.	.	.	1.4	.	.
COc1ccccc1NS(=O)(=O)c1ccc(OC)c(OC)c1	-3.6	-10.6	0.8	1.2	-10.6	7.7
CCCc1cc(SCC(=O)Nc2c(C)n(C)n(-c3ccccc3)c2=O)n2c(nc3ccccc32)c1C#N	18.2	-24.6	-17.4	1.3	-6.0	40.8*
C=CCNC(=S)NNC(=O)c1csc(C)c1CC	14.6	-12.5	-12.1	2.1*	-17.9	9.2
COc1cc(C)c(CNc2cccc(C)c2)cc1C	-3.7	-2.3	3.1	0.6	-8.5	7.9
C=CCn1cc(/C=N\NC(=O)c2cc3c(ccc4ccccc43)o2)c2ccccc21	-1.9	-13.2	-0.2	1.1	-13.9	3.0
CC1=NOC(=O)/C1=C\c1ccc(-c2cccc(Cl)c2)o1	-9.5	-4.2	11.0	1.2	-8.8	4.2
O=C(c1ccccc1)c1cnc(-c2ccc(Cl)cc2)s1	3.3	-15.1	-1.6	1	-7.2	2.7
COc1ccc(/C=N/NC(=S)NC2CCS(=O)(=O)C2)cc1OC (stereo not given)	0.8	-2.6	1.3	0.9	8.6	2.8
C=CCNC(=S)NNC(=O)c1ccc2c(c1)OCO2	7.5	-10.2	-4.4	2.2*	-3.5	2.2
CCOC(=O)C1=C(C)C(c2ccccc2OC)NC(=S)N1 (stereo not given)	-4.3	6.4	6.8	1.1	14.0	-2.7
SMILES	PTPN22 inh 2	PLK1 inh	PTPN22 act	PLAP act	PLK1 PBD inh	Rev-RRE block
CCOc1ccc(NC(=O)CNC(=O)c2ccc(OC)c(OC)c2)cc1	-5.0	-6.5	3.6	0.9	-3.2	-0.8
COc1ccc(N=C2NC(=O)S/C2=C\c2ccc(N(C)C)cc2)cc1	2.5	-6.9	-5.2	0.9	-426.1	116.7*[fluorescence artefact?]
CCOC(=O)c1ccc(CSc2ncn[nH]2)o1	-10.9	-8.2	10.4	0.9	0.3	4.2
Nc1c(C(=O)Nc2ccccc2F)sc2nc(Cc3ccccc3)cc(C(F)(F)F)c12	1.5	-27.2	-2.8	1.3	-6.4	82.2*[fluorescence artefact?]
COc1ccc(-c2nc3oc4cc(OC)ccc4c(=O)c3c(=O)n2Cc2ccco2)cc1	5.8	-4.4	-6.8	1.1	12.9	6.9
Cn1c(=O)cc(SCC(=O)NCCCN2CCN(c3ccc(F)cc3)CC2)c2ccccc21	-5.1	0.3	2.7	1.2	-20.4	1.2
O=C(O)c1cccnc1SC1CC(=O)N(CCc2ccccc2)C1=O (stereo not given)	-3.0	0.4	4.5	1.5	15.2	3.2
COc1ccc(O)c(-c2cn[nH]c2-c2cccs2)c1	5.1	-2.7	-2.5	1.4	-5.0	12.1
CCN(CC)c1ccc2cc(-c3nc4ccccc4n3C)c(=O)oc2c1	5.2	-35.5	-5.7	1.7	-10.6	132.0*[fluorescence artefact?]
CSc1n[nH]c(NC(C)=O)n1	5.0	-4.8	0.2	1	-1.0	4.2
Cc1nc(CSc2nc3[nH]ncc3c(=O)n2-c2ccccc2)cs1	9.8	6.8	-11.0	2.3*	-20.6	0.8
CCCCCCc1cc2cc(C(=O)NCc3ccccc3)c(=N)oc2cc1O	7.7	-16.3	-8.1	.	-19.5	104.1*[fluorescence artefact?]
COc1ccc(CNC(=O)CS(=O)Cc2nc(-c3ccccc3C)oc2C)cc1 (stereo not given)	.	67.3*	.	1.5	-1.1	4.6
Cc1cccc(-n2c(SCc3cc(=O)n4c(C)cccc4n3)nc3[nH]ncc3c2=O)c1	-4.5	10.6	3.9	2.8*	16.0	11.2
Cc1ccc(NC(=O)NNC(=O)C2CC(c3cccnc3)=NO2)cc1 (stereo not given)	-0.6	-1.2	3.1	2*	-5.2	9.6
CCCCCCC(C)n1cc(C(C)=O)c(=O)[nH]c1=O (stereo not given)	-0.1	0.1	2.6	1.1	7.0	4.2
NC(=O)C1CCN(C(=O)CCCCCn2c(=O)[nH]c3ccsc3c2=O)CC1	-7.0	-2.2	2.2	.	6.1	4.1
Oc1c(CN2CCN(c3ccccn3)CC2)cc(Cl)c2cccnc12	.	.	.	1.8	.	.
O=C(c1ccccc1)c1ccc2ccccc2n1	1.7	-9.6	-3.0	0.7	-21.0	2.4
COc1ccc2oc(=N)c(C(=O)Nc3ccccc3)cc2c1	-1.7	-16.1	-1.0	0.9	-15.8	-0.5
COc1ccc(S(=O)(=O)Cc2ccc(C(=O)N3CCN(c4ccccc4F)CC3)o2)cc1	.	63.3*	.	1.5	-2.6	9.4
Clc1cccc(/C=N\Nc2nccs2)c1	-2.8	27.7	2.6	2.1*	-2.4	2.1
Cc1c(NC(=O)c2ccc(=O)oc2)c(=O)n(-c2ccccc2)n1C	-18.8	-9.7	15.9	1.1	6.8	-0.9
C=C(C)COc1ccc(-c2[nH]ncc2-c2ccccc2)c(O)c1	5.2	-14.3	-2.4	1.7	-14.3	10.0
CCOc1ccc(-c2csc(N)c2C(=O)OC)cc1	30.5*	-4.0	-29.1	1.5	14.8	0.1
Cc1cccc(N2CCN(C(=O)c3c(C)nn(Cc4ccccc4Cl)c3C)CC2)c1C	11.0	-9.2	-8.3	1.7	-4.6	-0.3
